From ChEMBL document CHEMBL1145092, “Soft antimicrobial agents: synthesis and activity of labile environmentally friendly long chain quaternary ammonium compounds” (J Med Chem, 2003)

Experiments:
Staphylococcus aureus [1] = assay: Minimum concentration required to inhibit Staphylococcus aureus ATCC 25923; format: functional
Method in brief: (§1)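 Broth doubling-dilution MIC in Mueller Hinton broth against ATCC quality-control strains, incubated 24 h at 37 °C in ambient air. Poorly water-soluble compounds were dissolved in minimal DMSO. Values are in µg/mL.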

[2] = Half life (t1/2) was determined; format: ADME
Method in brief: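 Hydrolytic stability: compound from a 0.1 mg/mL ethanol stock was spiked into 10 mM phosphate buffer, pH 6, and held at 60 °C (±0.2 °C). Periodic HPLC or LC-MS/MS analysis was run, and k_obs came from linear regression of peak integration (n = 3). Selected compounds were also tested in diluted (1:4) agar at 37 °C.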

Staphylococcus aureus [3] = assay: Tested for antibacterial activity against Staphylococcus aureus; format: functional
Pseudomonas aeruginosa = assay: Minimum concentration required to inhibit Pseudomonas aeruginosa ATCC 27853; format: functional; method in brief: as §1
Enterococcus faecalis = assay: Minimum concentration required to inhibit Enterococcus faecalis ATCC 29212; format: functional; method in brief: as §1
Escherichia coli = assay: Minimum concentration required to inhibit Escherichia coli ATCC 25922; format: functional; method in brief: as §1
Human alphaherpesvirus 1 [4] = assay: Tested for antiviral activity against HSV-1 at a concentration of 100 ug/mL after 2 hr of treatment at 37 degrees C; format: functional, herpes simplex virus
Method in brief: (§2)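 HSV-1 strain MacIntyre stock (10^6.5–10^7.5 TCID50/100 µL) was mixed 1:1 with twofold compound dilutions made in RPMI-1640 with 2% FBS from a 1 mg/mL HBSS stock; concentrations are final. Mixtures were held 2 h at 37 °C, then diluted 10-fold to stop. Residual titer was measured on Vero monolayers by 10-fold dilutions in quadruplicate wells, scoring CPE daily for 5 days at 37 °C and 5% CO2. Titers were calculated by Reed–Muench as log10 TCID50/0.1 mL, mean of three, against a virus-plus-medium control.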

Human alphaherpesvirus 1 [5] = assay: Tested for antiviral activity against HSV-1 at a concentration of 50 ug/mL after 2 hr of treatment at 37 degrees C; format: functional, herpes simplex virus; method in brief: as §2
Human alphaherpesvirus 1 [6] = assay: Tested for antiviral activity against HSV-1 at a concentration of 25 ug/mL after 2 hr of treatment at 37 degrees C; format: functional, herpes simplex virus; method in brief: as §2
Human alphaherpesvirus 1 [7] = assay: Tested for antiviral activity against HSV-1 at a concentration of 12.5 ug/mL after 2 hr of treatment at 37 degrees C; format: functional, herpes simplex virus; method in brief: as §2

SMILES	MIC (Staphylococcus aureus [1]) [mg/L]	MLC (Staphylococcus aureus [1]) [mg/L]	Log t1/2 [2]	Log 1/MIC (Staphylococcus aureus [3])	MIC (Pseudomonas aeruginosa) [mg/L]	MLC (Pseudomonas aeruginosa) [mg/L]	MIC (Enterococcus faecalis) [mg/L]	MLC (Enterococcus faecalis) [mg/L]	MIC (Escherichia coli) [mg/L]	MLC (Escherichia coli) [mg/L]	Log TCID50 (Human alphaherpesvirus 1 [4])	Log TCID50 (Human alphaherpesvirus 1 [5])	Log TCID50 (Human alphaherpesvirus 1 [6])	Log TCID50 (Human alphaherpesvirus 1 [7])
CCCCCCCCCCCCCCCCCCOC(=O)C[n+]1ccccc1	> 12800	>12800	-1.1	-4.1	> 12800	>12800	> 12800	>12800	> 12800	>12800				
CCCCCCCC(=O)OCC[n+]1ccccc1.[Br-]	500	500	0.62	-2.69	> 2000	>2000	> 2000	>2000	1000	1000				
CCCCCCCCCCCCCCCC(=O)OCC[N+](CC)(CC)CC.[Br-]	2	4			250	250	8	16	64	64	0.8	5.73	6.33	7
CC(=O)OC[n+]1ccccc1.[Cl-]	3200	3200			3200	3200	320	3200	3200	3200				
CCCCCCCCCCCCCCCCCCNC(=O)C[n+]1ccccc1.CCCCCCCCCCCCNC(=O)C[n+]1ccccc1.[Cl-].[Cl-]	8	32			500	500	8	16	125	125				
CCCCCCCCCCCCCCCCOC(=O)CC[n+]1ccccc1	250	250		0.42	> 1000	>1000	250	500	> 1000	>1000				
CCCCCCCCCCCC(=O)OCC[N+](CCCC)(CCCC)CCCC.CCCCCCCCCCCCCCCC(=O)OCC[N+](CCCC)(CCCC)CCCC.[Br-].[Br-]	4	32				>2000	16	16	250	500				
O=C(O)CC[n+]1ccccc1	> 1000	>1000			> 1000	>1000	> 1000	>1000	> 1000	>1000				
CCCCCCCCCCCC(=O)OCC[n+]1ccccc1.CCCCCCCCCCCCCCCC(=O)OCC[n+]1ccccc1.CCCCCCCCCCCCCCCCCC(=O)OCC[n+]1ccccc1.[Br-].[Br-].[Br-]	8	16			> 2000	>2000	32	32	125	250				
OCCC[n+]1ccccc1	> 2000	>2000			> 2000	>2000	> 2000	>2000	> 2000	>2000				
CCCCCCCCCCCCCCCCCCNC(=O)C[n+]1ccccc1	< 0.25	4	0.81	0.6	1000	>2000	< 0.25	8	1000	>2000				
CCCCCCOC(=O)C[n+]1ccccc1	> 12800	>12800	0.15	-4.1	> 12800	>12800	> 12800	>12800	> 12800	>12800				
CCCCCCCCCCCC(=O)OCC[N+](CC)(CC)CC.CCCCCCCCCCCCCCCC(=O)OCC[N+](CC)(CC)CC.[Br-].[Br-]	8	16			> 2000	>2000	32	125	500	500				
CCOC(=O)C(C)[n+]1ccccc1 (stereo not given)	> 12800	>12800			> 12800	>12800	> 12800	>12800	> 12800	>12800				
CCCCCCCCCCCCCCCC(=O)OCCC[n+]1ccccc1	< 0.25	1	2.36	0.6	500	500	1	4	250	250				
CCCCCCCCCCCCCCCCOC(=O)C[n+]1ccccc1	12800	12800	-0.9	-4.1	6400	6400	> 12800	>12800	6400	12800				
CCCCCCCCCCCC(=O)OCC[N+](C)(C)C	16	16			250	250	16	64	64	64				
CC[N+](CC)(CC)CCO.[Br-]	> 1000	>1000			> 1000	>1000	> 1000	>1000	> 1000	>1000				
C[N+](C)(C)CCO [CHOLINE]	> 2000	>2000			> 2000	>2000	> 2000	>2000	> 2000	>2000				
CCOC(=O)C[n+]1ccccc1	> 12800	>12800			> 12800	>12800	> 12800	>12800	> 12800	>12800				
CCCCCCCCCCCC(=O)OCC[N+](CC)(CC)CC.[Br-]	16	16	0.52	-1.2	250	250	32	32	16	125				
O=C(O)C[n+]1ccccc1	6400	12800			12800	12800	12800	12800	12800	12800				
CCCCCCCCCCCC(=O)OCCC[n+]1ccccc1	4	4	1.81	-0.6	250	250	4	16	125	125				
CCCCCCCC/C=C/CCCCCCCC(=O)OCC[n+]1ccccc1.[Br-]	8	16	1.17	-0.9	250	250	4	62	62	125				
CCCCCCCCCCCCCCCC(=O)OCC[N+](CCCC)(CCCC)CCCC	2	2	0.12	-0.3	250	1000	4	8	125	250				
CCCCCCCCCCCC(=O)OCC[N+](CC)(CC)CC.CCCCCCCCCCCC(=O)OCC[n+]1ccccc1.[Br-].[Br-]	32	125			1000	1000	64	64	125	250				
CCCCCCCCCCCC(=O)OCC[N+](CC)(CC)CC.CCCCCCCCCCCC(=O)OCC[N+](CCCC)(CCCC)CCCC.CCCCCCCCCCCC(=O)OCC[n+]1ccccc1.CCCCCCCCCCCCNC(=O)C[n+]1ccccc1.[Br-].[Br-].[Br-].[Br-]	16	250			500	1000	32	32	125	250				
